In the library only some 4.5% were active in any assay of this set; here they are far more common.
PERK inh = inhibitors of human PERK kinase; inhibition, % at 5.6 µM; Q9NZJ5; AID 1416; CHO PERK-DD fusion, SEAP luminescence translation reporter; 220,000 compounds, 0.17% hits;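 active means inhibition above the mean inhibition of all tested compounds plus 3 SD, set separately per screening campaign, cut at about 2.9% in these data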;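 further: PERK kinase domain activated by AP20187 dimerizer at 100 nM; 0% = DMSO with dimerizer and 100% = rapamycin at 8.4 µM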
Target sequence (Q9NZJ5 whole entry, looked up, the tested form may be a part): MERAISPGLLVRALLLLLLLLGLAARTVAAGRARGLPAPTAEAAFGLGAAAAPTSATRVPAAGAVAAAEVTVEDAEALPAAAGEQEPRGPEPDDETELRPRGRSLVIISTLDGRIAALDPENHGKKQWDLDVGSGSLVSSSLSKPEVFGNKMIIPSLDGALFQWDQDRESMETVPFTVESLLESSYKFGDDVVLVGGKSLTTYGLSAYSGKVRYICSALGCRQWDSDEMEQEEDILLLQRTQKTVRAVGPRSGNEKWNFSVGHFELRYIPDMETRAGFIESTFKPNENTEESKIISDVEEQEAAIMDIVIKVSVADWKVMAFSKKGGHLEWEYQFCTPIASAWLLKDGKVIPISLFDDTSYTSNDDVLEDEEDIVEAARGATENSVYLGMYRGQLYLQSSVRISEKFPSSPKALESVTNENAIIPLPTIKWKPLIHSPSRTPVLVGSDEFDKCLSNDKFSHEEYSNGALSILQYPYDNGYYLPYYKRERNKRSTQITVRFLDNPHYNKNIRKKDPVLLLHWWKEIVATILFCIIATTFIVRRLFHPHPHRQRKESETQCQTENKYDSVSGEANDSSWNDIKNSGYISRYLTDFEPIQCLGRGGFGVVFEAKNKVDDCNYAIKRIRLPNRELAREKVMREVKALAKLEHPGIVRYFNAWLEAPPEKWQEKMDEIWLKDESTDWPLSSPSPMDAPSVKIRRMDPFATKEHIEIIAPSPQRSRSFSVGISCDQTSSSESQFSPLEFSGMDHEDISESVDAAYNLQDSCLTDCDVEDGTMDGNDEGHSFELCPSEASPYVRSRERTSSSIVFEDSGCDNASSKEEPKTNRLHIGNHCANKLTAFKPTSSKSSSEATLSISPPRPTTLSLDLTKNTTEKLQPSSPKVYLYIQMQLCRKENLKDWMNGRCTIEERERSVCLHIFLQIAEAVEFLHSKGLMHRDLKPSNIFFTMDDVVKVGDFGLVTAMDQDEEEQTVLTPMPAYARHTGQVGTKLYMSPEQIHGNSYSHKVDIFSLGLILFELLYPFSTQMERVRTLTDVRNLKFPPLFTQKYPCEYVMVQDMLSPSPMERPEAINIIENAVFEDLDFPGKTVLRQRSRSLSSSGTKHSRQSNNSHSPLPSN
APP 5'UTR act = activates APP 5'UTR luciferase reporter; AID 1276; 190,000 compounds, 1% hits; activation, % at 2 µM; SH-SY5Y APP 5'UTR luciferase reporter, luminescence; zero percent = DMSO vehicle wells;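 active means activation above a set limit, based on mean plus 3 SD of controls, cut at about 140% in these data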
MDM2 E3 inh = inhibitors of human Mdm2 E3 ubiquitin ligase; Q00987; cell-based MDM2 ubiquitination luciferase reporter, 2 h; 0 = plate control, 100 = twice control, blank-subtracted; signal enhancement, % at 5 µM; 210,000 compounds, 0.11% hits; AID 1230;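 active means signal enhancement of 30% or more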;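 further: luminescence tracks abundance of the self-degrading MDM2-luciferase fusion protein; higher signal means inhibition of MDM2 E3 ligase activity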
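Timing – 2 h compound exposure at 37 °C · Assay system – mammalian cells stably expressing self-ubiquitinating, self-degrading MDM2 E3–luciferase fusion · Amount – 2000 cells seeded into each well · Measure – % luminescence enhancement versus blank-corrected plate control mean · Measured by – SteadyLite luminescence, 15 min reagent step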
NF-kB expr up = NF-kB expression increase, human neuronal cells; NF-kB reporter expression; hits give high values; fold change at 12.5 µM; 190,000 compounds, 1.6% hits; in the data active means fold change above about 3.3
AHR act = activates the human aryl hydrocarbon receptor | P35869 | AHR-responsive luciferase reporter cells, luminescence | activation, % at 5 µM | 320,000 compounds, 2.5% hits | AID 2796; in the data active means activation above about 47%;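 further: 0% = vehicle wells and 100% = reference agonist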
STAT1 activator = increases IFN-gamma driven STAT1 reporter signal. NIH 3T3 STAT1-luciferase reporter, luminescence; 100% = IFN-gamma alone, no compound. activation (% of control), % at 5.5 µM. 200,000 compounds, 2.6% hits. AID 932;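 active means activation above the screen-wide mean activation plus 3 SD, cut at about 130% in these data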;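 further: raw ratio to IFN-gamma control signal so 100% means no change and 0% no light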
* = called active by the depositor; . = no result shown.

SMILES	PERK inh	APP 5'UTR act	MDM2 E3 inh	NF-kB expr up	AHR act	STAT1 activator
O=C(CSc1nc2ccccc2[nH]1)N1CCCCC1	-1	44	-5	2.2	-4	130*
Nc1c(-c2ccccc2)cnn1-c1ccc(C(=O)O)cc1	0	138*	-14	5.7*	8	133*
C/C(=N\NC(=O)c1nc2ccccn2c1C)c1cc2ccccc2o1	0	-8	-11	0.57	14	107
O=C(c1ccc(Br)o1)N1CCc2ccccc21	1	119	-12	4.3*	2	148*
O=C(NC1CCCCC1)C(c1ccccc1F)N(C(=O)c1csnn1)C1CCCC1 (stereo not drawn)	.	.	.	.	1	.
Cc1cc(NC(=O)CCC(=O)N(CC(=O)NC2CCCC2)c2ccc(C(C)C)cc2)no1	.	.	.	.	1	.
CN(CC(=O)NC(=O)NCc1ccccc1)CC(=O)Nc1ccc(Cl)c(Cl)c1	.	.	.	.	-1	.
CN(C)/C=C/C(=C\C(=O)C(F)(F)F)Nc1ccc(C(F)(F)F)cc1	0	-8	4	0.86	3	108
C/C(=N\NC(=O)c1ccccc1)c1ccc2c(c1)OCO2	0	45	-20	2.1	2	117
CCc1ccc(CNC(=O)CCS(=O)(=O)Cc2ccc(C)cc2)cc1	.	.	.	.	3	.
COc1ccc(C2=NS(=O)(=O)N(C)C(C(=O)N3CCc4ccccc4C3)=C2)cc1OC	.	.	.	.	17	.
CCC(C)Sc1ccc(-c2nc3cnccn3c2NC2CCCCC2)cc1 (stereo not drawn)	.	.	.	.	12	.
Cc1ccc(S(=O)(=O)N(CC(=O)N2CCOCC2)c2ccc(C(C)C)cc2)cc1	.	.	.	.	-2	.
O=c1/c(=C/c2ccc(O)cc2)sc2n1CCCN=2	1	82	-10	2	-8	139*
O=C(COc1ccc(S(=O)(=O)N2CCOCC2)cc1)NCCN1CCOCC1	.	.	.	.	-2	.
COc1cc(OC)cc(C(=O)Nc2ccc(N3CCOCC3)cc2N2CCOCC2)c1	.	.	.	.	-1	.
Cc1nc2sc(-c3ccccc3)cc2c(=O)n1N	0	.	-78	.	-9	.
Cc1ccc(S(=O)(=O)NC(=O)Nc2cc(C)ccc2F)cc1	1	-10	-11	1.1	-1	98
COc1ccc(COc2cc(-c3cccc(OC)c3)nc3ccc(N)cc23)cc1	0	-96	.	2.9	14	107
Cc1cccc(NC(=O)c2cc(-c3cc(C)ccc3O)n[nH]2)c1	.	.	.	.	-3	.
CCC(=O)Nc1cccc(NC(=S)NC(=O)c2cccs2)c1	0	32	-10	1.8	50*	132*
CCOC(=O)C1=C(COC(=O)C(CC)c2ccccc2)NC(=O)NC1C (stereo not drawn)	.	.	.	.	-2	.
COc1ccc(-c2[nH]n(-c3ccc([N+](=O)[O-])cc3)c(=O)c2C=NCCN2CCNCC2)cc1	0	-14	-6	1	2	95
CC1CN(Cc2cc(=O)[nH]c(C3CC3)n2)CC(C)O1 (stereo not drawn)	0	-1	-3	1.2	2	90
COc1ccc(-c2nnc(SCC(=O)NC3CC3)o2)cc1	.	.	.	.	3	.
SMILES	PERK inh	APP 5'UTR act	MDM2 E3 inh	NF-kB expr up	AHR act	STAT1 activator
Fc1ccc(N/N=C/C=C/c2ccccc2)c(F)c1	1	54	-8	2.3	38	137*
N#C/C(=C(/O)COC(=O)CSc1ccc(Cl)cc1)c1nc2ccccc2[nH]1	1	1	-3	3.9*	24	87
COc1ccccc1NC(=O)COC(=O)/C=C/c1ccc2c(c1)OCO2	1	-3	-17	2	1	116
COCCn1cc(-c2csc(N)n2)c2ccccc21	.	.	.	.	14	.
Cc1ccc2cccc(NC(=S)NC(=O)c3ccnn3C)c2n1	-1	2	7	0.54	55*	88
CN(C)c1cccc(C(=O)N/N=C/c2ccccc2F)c1	1	139*	-9	5*	27	36
O=C(NC1CCCCCCC1)c1cc(F)c(F)cc1Cl	0	32	-12	1.6	5	130*
CC1CCCCN1S(=O)(=O)c1ccc(C(=O)Nc2sccc2C(N)=O)cc1 (stereo not drawn)	0	78	-9	1.3	3	129*
Cc1cc(-c2cn3ccccc3n2)c(C)n1-c1ccccc1	0	176*	-57	2.6	5	100
CCOc1ncccc1C(=O)NCCc1ccc(S(N)(=O)=O)cc1	.	.	.	.	-2	.
O=C(NOC(=O)c1cc(Br)ccc1Cl)c1cccs1	1	-5	-5	1.2	2	102
N/C(Cc1nc(-c2ccc(F)cc2)cs1)=N\O	0	.	-12	.	4	.
COc1ccccc1N1CCN(CC(=O)Nc2ccccc2C(=O)NCCc2ccccc2)CC1	.	.	.	.	63*	.
O=C(O)CCC(=O)Nc1ccc(N=Nc2ccccc2)cc1	2	0	-6	1.2	.	109
CCOC(=O)C1(Cc2ccccc2Cl)CCN(C(=O)c2cnccn2)CC1	0	42	6	2.7	4	149*
Cc1cccc(C(=O)Nc2sc(C)c(-c3ccccc3)c2C#N)c1	-1	27	-24	3.5*	50*	133*
Cc1ccc2nc(-c3ccc(NC(=O)COC(=O)c4ccc(Br)o4)cc3)sc2c1	0	136*	-34	5.3*	-10	142*
Cc1nn(-c2ccc(Cl)cc2)c(=O)c2ccccc12	0	62	-6	2.7	54*	128
N#C/C(=C/c1ccc(N2CCCCC2)cc1)c1cccc(F)c1	0	81	-5	1.1	1	115
CCCOc1ccc(-c2nc(OC)c3ccccc3n2)cc1	0	0	-4	1.7	77*	106
Cc1ccc(NC(=O)CCSc2ccccn2)cc1	1	81	9	3	2	142*
O=C1c2ccccc2S(=O)(=O)N1CC1CC(c2ccccc2)=NO1 (stereo not drawn)	-2	35	1	2.6	4	132*
COc1cc(OC)cc(C(=O)N=c2sc3ccccc3n2C)c1	0	146*	-27	1.2	26	139*
Cc1cc(C)nc(Oc2ccc(Br)cc2Br)n1	0	23	0	0.86	4	142*
Cc1ccccc1NC(=O)Cc1nc(COC(=O)CSc2ccccc2)cs1	.	.	.	.	0	.
SMILES	PERK inh	APP 5'UTR act	MDM2 E3 inh	NF-kB expr up	AHR act	STAT1 activator
CCOC(=O)N1CCN(S(=O)(=O)c2ccc(C(=O)NNc3nc4c(C)cccc4s3)cc2)CC1	0	28	.	0.63	20	98
COc1cc(OC)cc(-c2c(-c3cccs3)c3cc(-c4ccc(OC)c(OC)c4)ccc3n2C)c1	.	.	.	.	-1	.
CCOC(=O)c1cnn2c(C)cc(-c3ccc(F)cc3)nc12	-1	82	-13	3	1	146*
O=C(NCc1ccc2c(c1)OCO2)C1(S(=O)(=O)c2ccccc2)CC1	0	16	9	1.2	70*	105
O=C(Nc1nnc(-c2cccs2)s1)C1CC1	0	27	-6	1.7	40	130*
CCOc1ccc(/C=C/C2=NNC(=O)CC2)cc1	2	51	-13	2	17	129*

Screening data (PubChem BioAssay)
